The values below come from article PMC8081235 (Biochemistry, 2020).

Positions count from the first letter of the chain named. Read-outs that look alike come from different tables or passages of the source.

The target of data set [1] is T1, PLC-γ1 (D1165H) (Rattus norvegicus, UniProt P10686, D1165H).
T1 sequence (P10686 1-1290 D1165H): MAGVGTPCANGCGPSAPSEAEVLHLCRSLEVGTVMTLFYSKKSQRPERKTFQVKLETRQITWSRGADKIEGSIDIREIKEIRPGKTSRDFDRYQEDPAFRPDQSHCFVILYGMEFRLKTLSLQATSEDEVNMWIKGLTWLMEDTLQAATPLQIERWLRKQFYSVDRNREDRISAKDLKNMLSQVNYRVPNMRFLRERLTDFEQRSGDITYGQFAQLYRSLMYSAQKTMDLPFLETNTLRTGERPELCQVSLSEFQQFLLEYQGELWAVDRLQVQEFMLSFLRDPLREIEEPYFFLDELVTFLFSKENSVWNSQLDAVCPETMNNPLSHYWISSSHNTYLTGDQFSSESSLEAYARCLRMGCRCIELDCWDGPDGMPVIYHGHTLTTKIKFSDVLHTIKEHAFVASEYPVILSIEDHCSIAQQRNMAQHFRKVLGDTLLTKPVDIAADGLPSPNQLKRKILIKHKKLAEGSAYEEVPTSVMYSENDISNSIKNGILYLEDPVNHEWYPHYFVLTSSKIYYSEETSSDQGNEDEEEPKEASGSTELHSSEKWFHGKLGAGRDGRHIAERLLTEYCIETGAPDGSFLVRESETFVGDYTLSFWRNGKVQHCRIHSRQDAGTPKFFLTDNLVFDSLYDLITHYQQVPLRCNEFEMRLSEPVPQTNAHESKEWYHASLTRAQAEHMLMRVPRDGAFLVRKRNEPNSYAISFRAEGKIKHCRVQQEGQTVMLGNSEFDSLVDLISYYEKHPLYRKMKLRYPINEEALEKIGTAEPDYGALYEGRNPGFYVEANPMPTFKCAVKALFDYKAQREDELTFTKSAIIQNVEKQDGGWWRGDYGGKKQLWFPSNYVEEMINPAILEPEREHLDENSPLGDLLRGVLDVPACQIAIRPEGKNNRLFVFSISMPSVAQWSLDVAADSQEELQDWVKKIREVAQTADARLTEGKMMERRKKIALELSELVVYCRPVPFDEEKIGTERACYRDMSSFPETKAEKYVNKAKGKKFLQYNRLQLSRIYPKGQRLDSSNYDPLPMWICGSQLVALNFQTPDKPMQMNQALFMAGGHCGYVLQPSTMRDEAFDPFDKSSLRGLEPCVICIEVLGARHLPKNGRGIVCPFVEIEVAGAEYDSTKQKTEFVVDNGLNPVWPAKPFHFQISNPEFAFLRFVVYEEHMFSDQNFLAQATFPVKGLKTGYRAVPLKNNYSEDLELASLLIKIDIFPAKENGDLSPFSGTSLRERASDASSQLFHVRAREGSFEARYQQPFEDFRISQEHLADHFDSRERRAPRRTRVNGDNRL
Put plainly: Pilot high-throughput screen of LOPAC1280 with XY-69 in liposomes. In kind it is biochemical. In outline: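 Screening was run in duplicate in 384-well format with test compounds at 10 μM. Purified PLC-γ1 (D1165H), 1 nM final, was preincubated 15 min at room temperature, then liposomes were added (final PE 220 μM, PIP₂ 20 μM, XY-69 0.5 μM). After 1 h the reaction was quenched with EGTA, pH 10.3, and read 30 min later (ex 485/em 520 nm). Full-inhibition controls were EGTA 10 mM and aurintricarboxylic acid 50 μM.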

For data set [2] the following is noted: stated without experiment or reference; cited from earlier work.
Another data set has as its system PLCs. The settings on record: purified enzymes and intact cells; pan-inhibitors ref 24; cited from earlier work.
The target in data set [3] is T1, PLC-γ1 (D1165H). Put plainly: IC50 measurement with XY-69 in liposomes. In kind it is biochemical. Particulars: for inhibition of PLC-γ1: statement in conclusions, relative to ATP.
Data set [4] concerns the target T2, wild-type PLC-γ1 (Rattus norvegicus, UniProt P10686).
T2 sequence (P10686 2-1290): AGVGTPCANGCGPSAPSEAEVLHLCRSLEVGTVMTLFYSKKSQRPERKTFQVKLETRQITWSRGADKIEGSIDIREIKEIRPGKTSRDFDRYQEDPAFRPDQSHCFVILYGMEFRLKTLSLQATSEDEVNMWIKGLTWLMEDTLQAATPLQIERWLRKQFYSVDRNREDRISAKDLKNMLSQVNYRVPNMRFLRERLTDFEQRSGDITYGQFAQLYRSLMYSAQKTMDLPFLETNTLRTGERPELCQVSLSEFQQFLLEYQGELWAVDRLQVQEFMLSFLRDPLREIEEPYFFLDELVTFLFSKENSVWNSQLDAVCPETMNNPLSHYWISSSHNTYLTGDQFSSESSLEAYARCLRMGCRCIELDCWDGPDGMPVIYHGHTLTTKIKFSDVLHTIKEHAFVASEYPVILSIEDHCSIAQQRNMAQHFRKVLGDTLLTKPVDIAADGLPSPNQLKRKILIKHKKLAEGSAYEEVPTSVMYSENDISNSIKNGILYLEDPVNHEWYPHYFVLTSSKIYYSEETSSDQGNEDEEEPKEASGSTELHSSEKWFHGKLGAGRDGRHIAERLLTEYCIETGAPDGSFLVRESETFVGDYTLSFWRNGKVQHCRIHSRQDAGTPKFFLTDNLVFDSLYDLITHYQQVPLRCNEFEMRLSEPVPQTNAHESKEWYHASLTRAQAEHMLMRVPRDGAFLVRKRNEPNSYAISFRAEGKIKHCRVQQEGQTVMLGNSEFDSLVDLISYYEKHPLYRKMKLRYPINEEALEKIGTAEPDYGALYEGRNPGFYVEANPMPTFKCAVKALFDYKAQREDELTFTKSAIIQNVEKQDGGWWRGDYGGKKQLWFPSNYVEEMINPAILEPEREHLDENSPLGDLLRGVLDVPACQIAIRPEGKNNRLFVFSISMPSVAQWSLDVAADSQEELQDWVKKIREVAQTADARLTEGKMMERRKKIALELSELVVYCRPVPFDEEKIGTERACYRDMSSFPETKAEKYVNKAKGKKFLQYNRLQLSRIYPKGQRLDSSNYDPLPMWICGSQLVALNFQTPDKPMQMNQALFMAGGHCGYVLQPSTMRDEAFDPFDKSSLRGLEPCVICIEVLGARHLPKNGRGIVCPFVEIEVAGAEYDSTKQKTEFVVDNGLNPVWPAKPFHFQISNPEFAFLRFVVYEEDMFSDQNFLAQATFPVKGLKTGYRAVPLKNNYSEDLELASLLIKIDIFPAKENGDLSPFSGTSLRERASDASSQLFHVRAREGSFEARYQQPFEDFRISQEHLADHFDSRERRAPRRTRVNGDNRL
Put plainly: Isothermal titration calorimetry. In kind it is binding. Particulars: ITC, 25 °C. For orientation: In ITC the heat of successive injections is recorded.

For data set [5], the target named is T3, wild-type PLC-γ1 (Rattus norvegicus, UniProt P10686).
T3 sequence (P10686 1-1290): T1 sequence (P10686 1-1290 D1165H) with H1165D

The next data set has as its system PLC-β4. The settings on record: high concentration (1 mM) ref 39; cited from earlier work.
A further data set relates to PLC-γ1. Particulars: purified PLC ref 7; cited from earlier work.
Another data set has as its system PLC-β2. Particulars: purified PLC ref 7; cited from earlier work.
Another data set has as its system PLC-δ1. The settings on record: purified PLC ref 7; cited from earlier work.
The next data set can be described thus: Solubility. In kind it is physicochemical.
Setting [6] is: XY-69 0.5 μM, PIP2 20 μM in liposomes.

For `O=C(O)C1=CC(=C(c2ccc(O)c(C(=O)O)c2)c2ccc(O)c(C(=O)O)c2)C=CC1=O` [ATA, aurintricarboxylic acid], the “inhibition by control in pilot screen” value against PLC-γ1 (D1165H) [1] (50 μM) is listed as “Full inhibition”. Also, in data set [2], the cell permeability entry is reported as “not cell permeable”. Also, in the data set with PLCs, the “direct inhibition of PLCs” value is recorded as “direct inhibitors”.
In general, IC50 refers to the point on the concentration scale where inhibition reaches its midpoint. One may read the Kd as the concentration at which binding is half-saturated. Read a low Kd as a tighter complex. Turning to `Nc1ncnc2c1ncn2[C@@H]1O[C@H](COP(=O)(O)OP(=O)(O)OP(=O)(O)O)[C@@H](O)[C@H]1O` [ATP, adenosine triphosphate], the IC50 at PLC-γ1 (D1165H) [3] worked out at 0.19 µM. In addition, the affinity at wild-type PLC-γ1 [4], expressed as Kd, was 2.6 µM. Also, the “reduction of Vmax” value on wild-type PLC-γ1 [5] (5 μM ATP present) was 4.1 fold. Also, at wild-type PLC-γ1 [5] (1.5 and 5 μM ATP present), the “change of KM” value is on record as “essentially unchanged”. The cell permeability entry in data set [2] is reported as “not cell permeable”. For the same molecule, in the data set with PLC-β4, the inhibition entry was “inhibit”.
For the molecule `Nc1ncnc2c1ncn2[C@@H]1O[C@H](COP(=O)(O)OP(=O)(O)O)[C@@H](O)[C@H]1O` [ADP], the IC50 against PLC-γ1 (D1165H) [3] (setting [6]) is 4.3 µM. Further, the “inhibition of PLC-γ1” value on PLC-γ1 (D1165H) [3] is “less or no inhibition”.
For `COc1ccc2c(c1)CC[C@@H]1[C@@H]2CC[C@]2(C)[C@@H](NCCCCCCN3C(=O)C=CC3=O)CC[C@@H]12` [Hit U73122], on PLC-γ1 (D1165H) [1] (LOPAC1280 at 10 μM), the “flagged as inhibitor in pilot screen” value is recorded as “not flagged as an inhibitor”. Besides, the “inhibition of phospholipase activity” value in the data set with PLC-γ1, in the data set on PLC-β2 and in the data set with PLC-δ1 was “does not inhibit” throughout.
On to `Nc1ncnc2c1ncn2[C@@H]1O[C@H](COP(=O)(O)O)[C@@H](O)[C@H]1O` [AMP], for which the “inhibition of PLC-γ1” value against PLC-γ1 (D1165H) [3] is reported as “less or no inhibition”.
`Nc1nc2c(ncn2[C@@H]2O[C@H](COP(=O)(O)OP(=O)(O)OP(=O)(O)O)[C@@H](O)[C@H]2O)c(=O)[nH]1` [GTP] displayed an IC50 on PLC-γ1 (D1165H) [3] (setting [6]) of 12.7 µM. In other words, the double-digit micromolar range.
As to `O=C(O)CN(CCOCCOCCN(CC(=O)O)CC(=O)O)CC(=O)O` [EGTA], the “inhibition by control in pilot screen” value at PLC-γ1 (D1165H) [1] (10 mM, chelates Ca2+ cofactor) is “Full inhibition”.
Consider `O=C1Nc2cc(Br)ccc2/C1=C1/Nc2ccccc2/C1=N\O` [Hit-1, 6-bromoindirubin-3′-oxime], for which, in the data set “Solubility”, the “solubility in aqueous buffer” value is on record as “poor solubility”. Also, the cell permeability result in [2] is on record as “cell permeable”.
